Active and inactive are the calls of the source. The calls are words filed in the database; no cut-off is given here.
What was measured:
[1] = biological target: Cellular tumor antigen p53 (Homo sapiens) (UniProt P04637); assay: Binding affinity to p53 transfected in human […] cells assessed as reduction in p53 bound-Bcl-2 at 15 uM after 48 hrs; format: cell-based; details: HEK293
Procedure, shortened: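 293T cells cotransfected with Flag-tagged wild-type Bcl-xL or Bcl-2 plus wild-type p53 plasmid; compound 15 mM (so in the source) applied 24 h after transfection; lysates (1 mg protein) immunoprecipitated with anti-Flag M2 gel, bound p53 detected with HRP-conjugated DO-1.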

Thymocyte [2] = assay: Antiapoptotic activity against dexamethasone-induced apoptosis in mouse thymocyte at 10 uM; format: functional, cell-based
Procedure, shortened: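 Primary thymocytes from 4-week-old p53-null C57Bl/6 mice, short-term culture; dexamethasone 0.5 mM, 24 h, with compound at 10 mM as printed; viability by trypan blue (0.1%) or annexin/PI FACScan; means ± s.d., n = 3.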

[3] = Antiapoptotic activity against gamma irradiation-induced apoptosis in mouse thymocyte assessed as cytosolic Cyt c concentration at 20 uM; format: functional, cell-based
Procedure, shortened: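 Thymocytes (20 × 10^6) from 5-week-old C57Bl/6J mice irradiated with 10 Gy gamma, with or without compound ([…] as printed); cytosolic fractions isolated 5 h after irradiation and probed for cytochrome c by western blot.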

[4] = biological target: Cellular tumor antigen p53 (Homo sapiens) (UniProt P04637); assay: Inhibition of p53-dependent transactivation of p21 in gamma-stimulated human ConA cells; format: cell-based
Procedure, shortened: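 ConA cells given 10 µM test agent and 10 Gy gamma irradiation. Protein extracts taken 6 h post-irradiation and p21 detected by immunoblotting.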

WI-38 = assay: Antiapoptotic activity against Fas-induced apoptosis in human WI38 cells assessed as cell survival at 0.1 uM to 10 uM after 24 hrs by methylene blue assay in presence of 1 ug/ml cycloheximidine; format: functional, cell-based
Fibroblast = assay: Antiapoptotic activity against TNF-alpha induced apoptosis in mouse fibroblast assessed as cell survival at 0.1 uM to 10 uM by methylene blue assay in presence of 0.5 ug/ml cycloheximidine after 24 hrs; format: functional, cell-based
[5] = Antiapoptotic activity against fas-induced apoptosis in mouse fibroblast assessed as cell survival at 0.1 uM to 10 uM by methylene blue assay in presence of 1 ug/ml cycloheximidine after 24 hrs; format: functional, cell-based
[6] = biological target: Cellular tumor antigen p53 (Homo sapiens) (UniProt P04637); assay: Inhibition of p53-mediated apoptosis in human WI38 cells assessed as cell survival at 10 uM after 24 hrs by methylene blue assay; format: cell-based; details: WI-38
[7] = biological target: Cellular tumor antigen p53 (Mus musculus) (UniProt P02340); assay: Inhibition of p53-mediated apoptosis in mouse fibroblast assessed as cell survival at 10 uM after 24 hrs by methylene blue assay
[8] = biological target: Cellular tumor antigen p53 (Homo sapiens) (UniProt P04637); assay: Inhibition of p53-mediated apoptosis in human Saos-2 cells harboring p53 expressing lentiviral vector assessed as cell survival at 10 uM after 48 hrs by methylene blue assay; format: cell-based
Procedure, shortened: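 Saos-2 cells infected with p53-expressing lentivirus; 10 µM test agent added 5 h after infection. Survival assessed 48 h after infection by methylene blue (0.5%) staining of attached cells and optical density read-out. Means ± s.d., n = 3.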

[9] = biological target: Cellular tumor antigen p53 (Homo sapiens) (UniProt P04637); assay: Inhibition of p53-mediated transactivation of promoter bax in human H1299 cells at 10 uM after 48 hrs by luciferase reporter assay; format: cell-based
[10] = biological target: Cellular tumor antigen p53 (Homo sapiens) (UniProt P04637); assay: Inhibition of p53-mediated transactivation of promoter cyclin G in human H1299 cells at 10 uM after 48 hrs by luciferase reporter assay; format: cell-based
[11] = biological target: Cellular tumor antigen p53 (Homo sapiens) (UniProt P04637); assay: Effect on UV-induced activation of p53 in human ConA cells assessed as beta-galactosidase activity by X-gal staining; format: cell-based
Procedure, shortened: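 ConA cells carrying a lacZ reporter under a p53-responsive promoter; UV 35 J m–2; β-galactosidase visualized by X-gal staining 24 h after treatment.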

[12] = biological target: Cellular tumor antigen p53 (Homo sapiens) (UniProt P04637); assay: Inhibition of p53-dependent transcription of noxa in human MCF7 cells; format: cell-based
Procedure, shortened: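 Northern analysis of MCF7 cells, p53 wild-type and shRNA p53-knockdown. Induction by UV 8.5 J m–2 or Dox […]. RNA isolated 18 h after treatment; 10 µg hybridised with 32P-labelled full-length cDNA probes for Bax, Noxa or Puma. 18S rRNA used as loading control.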

[13] = biological target: Cellular tumor antigen p53 (Homo sapiens) (UniProt P04637); assay: Inhibition of p53-dependent transcription of puma in human U2OS cells; format: cell-based
Procedure, shortened: (§1)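 Northern analysis of U2OS cells, p53 wild-type and shRNA p53-knockdown. Induction by UV 8.5 J m–2 or Dox […]. RNA isolated 18 h after treatment; 10 µg hybridised with 32P-labelled full-length cDNA probes for Bax, Noxa or Puma. 18S rRNA used as loading control.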

[14] = biological target: Cellular tumor antigen p53 (Homo sapiens) (UniProt P04637); assay: Inhibition of p53-dependent transcription of puma in doxorubicin-induced human U2OS cells; format: cell-based; procedure, shortened: as §1
[15] = biological target: Cellular tumor antigen p53 (Homo sapiens) (UniProt P04637); assay: Inhibition of p53-dependent transcription of bax in doxorubicin-induced human U2OS cells; format: cell-based; procedure, shortened: as §1
[16] = biological target: Cellular tumor antigen p53 (Homo sapiens) (UniProt P04637); assay: Inhibition of p53-mediated transactivation of p21 in gamma-stimulated human BJ cells at 10 uM after 6 hrs; format: cell-based
H1299 = assay: Inhibition of TNFalpha induced NF-kappaB activation in human H1299 cells; format: cell-based
[17] = biological target: Cellular tumor antigen p53 (Mus musculus) (UniProt P02340); assay: Inhibition of p53-dependent transcription of puma in mouse thymocyte
Homo sapiens = species on record: Homo sapiens; assay: Induction of p21 mRNA expression in human SK-MEL-29 cells; format: functional, cell-based
Procedure, shortened: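 Wild-type and p53-deficient cell pairs stimulated with 5-FU ([…] as printed) or gamma irradiation (10 or 15 Gy); p21 mRNA quantified by real-time PCR; means ± s.d., n = 3.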

U2OS [18] = assay: Induction of Puma gene expression in human U2OS cells; format: functional, cell-based
Procedure, shortened: (§2)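 Northern blot: 10 mg RNA (so in the source) isolated 18 h after UV (8.5 J m–2) or doxorubicin (125 mg ml–1 as printed) from MCF7 or U2OS cells and p53-knockdown (lentiviral shRNA) counterparts; hybridized with 32P-labeled full-length cDNA probes for Bax, Noxa, Puma; 18S rRNA loading control.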

U2OS [19] = assay: Induction of Noxa gene expression in human U2OS cells; format: functional, cell-based; procedure, shortened: as §2
U2OS [20] = assay: Induction of Bax gene expression in human U2OS cells; format: functional, cell-based; procedure, shortened: as §2
Thymocyte [21] = assay: Induction of Puma gene expression in mouse thymocytes; format: functional, cell-based
[22] = biological target: Cellular tumor antigen p53 (Homo sapiens) (UniProt P04637); assay: Binding affinity to p53 transfected in human Saos-2 cells harboring pLV-53 assessed as reduction of p53 protein in mitochondria at 10 uM after 48 hrs
Procedure, shortened: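 Saos-2 cells infected with p53-expressing lentivirus; compound ([…] as printed) added 5 h after infection; mitochondrial and cytosolic fractions western blotted for p53 at 48 h post-infection, with mt-Hsp75 and β-actin as fraction loading controls.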

[23] = biological target: Cellular tumor antigen p53 (Homo sapiens) (UniProt P04637); assay: Binding affinity to p53 transfected in human Saos-2 cells harboring pLV-53 assessed as cytosolic p53 concentration at 10 uM after 48 hrs; format: cell-based
[24] = biological target: Cellular tumor antigen p53 (Mus musculus) (UniProt P02340); assay: Binding affinity to p53 in gamma irradiated mouse thymocyte assessed as cytosolic p21 concentration at 10 uM after 2 hrs
[25] = biological target: Cellular tumor antigen p53 (Mus musculus) (UniProt P02340); assay: Binding affinity to p53 in gamma irradiated mouse thymocyte assessed as cytosolic caspase 8 concentration at 10 uM after 2 hrs
Thymocyte [26] = assay: Induction of p21 mRNA expression in mouse thymocytes
Thymocyte [27] = assay: Induction of p21 mRNA expression in gamma-stimulated mouse thymocytes

Sequence of Cellular tumor antigen p53 (Mus musculus) (P02340 whole entry): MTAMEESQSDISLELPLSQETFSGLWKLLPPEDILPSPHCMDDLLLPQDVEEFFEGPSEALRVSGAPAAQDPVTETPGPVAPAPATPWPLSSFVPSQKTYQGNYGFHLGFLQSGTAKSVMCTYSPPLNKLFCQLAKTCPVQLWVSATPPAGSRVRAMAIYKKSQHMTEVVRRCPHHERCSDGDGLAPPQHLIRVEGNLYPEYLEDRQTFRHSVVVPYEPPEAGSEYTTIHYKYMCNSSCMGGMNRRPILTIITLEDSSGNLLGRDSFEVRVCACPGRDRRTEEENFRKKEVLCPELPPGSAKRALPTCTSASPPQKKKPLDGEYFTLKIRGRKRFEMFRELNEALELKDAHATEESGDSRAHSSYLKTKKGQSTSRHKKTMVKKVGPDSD
Sequence of Cellular tumor antigen p53 (Homo sapiens) (P04637 whole entry, looked up): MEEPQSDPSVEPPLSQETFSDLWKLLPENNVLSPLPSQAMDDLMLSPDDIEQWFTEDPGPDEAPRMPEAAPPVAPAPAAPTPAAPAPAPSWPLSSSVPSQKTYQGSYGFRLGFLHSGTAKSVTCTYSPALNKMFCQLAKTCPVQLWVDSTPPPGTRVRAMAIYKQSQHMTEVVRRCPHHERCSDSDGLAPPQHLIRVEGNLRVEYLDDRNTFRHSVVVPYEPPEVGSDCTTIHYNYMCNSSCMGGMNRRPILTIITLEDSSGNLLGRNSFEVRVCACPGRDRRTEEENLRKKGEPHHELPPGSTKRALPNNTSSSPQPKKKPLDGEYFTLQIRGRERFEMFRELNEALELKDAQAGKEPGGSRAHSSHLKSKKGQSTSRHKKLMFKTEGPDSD

NS(=O)(=O)C#Cc1ccccc1
Activity [1]: Active | Activity (Thymocyte [2]): inactive | Activity [3]: Active | inhibition [4]: inactive | Activity (WI-38): inactive | Activity (Fibroblast): inactive | Activity [5]: inactive | inhibition [6]: Active | inhibition [7]: Active | inhibition [8]: Active | inhibition [9]: inactive | inhibition [10]: inactive | Activity [11]: inactive | inhibition [12]: inactive | inhibition [13]: inactive | inhibition [14]: inactive | inhibition [15]: inactive | inhibition [16]: inactive | inhibition (H1299): inactive | inhibition [17]: inactive | Activity (Homo sapiens): inactive | Activity (U2OS [18]): inactive | Activity (U2OS [19]): inactive | Activity (U2OS [20]): inactive | Activity (Thymocyte [21]): inactive | Activity [22]: Active | Activity [23]: inactive | Activity [24]: inactive | Activity [25]: inactive | Activity (Thymocyte [26]): inactive | Activity (Thymocyte [27]): inactive

— ChEMBL document CHEMBL1240314, “Small-molecule inhibitor of p53 binding to mitochondria protects mice from gamma radiation” (2006)
